According to paper PMC12766539 (Molecular pharmaceutics, 2022):

Assays:
[1] = tested on: 31 clinical strains of S. aureus (5 methicillin-susceptible, 26 resistant); assay: MIC against a panel of 31 clinical strains of S. aureus; type: cell-based, Staphylococcus aureus; conditions: ~10^5 CFU/mL, negative control
Summary of the method: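 Exponential-phase bacteria were diluted to ~10⁵ CFU/mL in TSB or MHB and added to serially diluted test compound (in water). Plates were incubated at 37°C for 20 h and growth was read as absorbance at 600 nm. Water-only wells served as the untreated control and medium as the blank.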

pUC19 plasmid = assay: DNA gel retardation experiment; type: binding; conditions: two peptide concentrations (Figure S2)
[2] = tested on: S. aureus USA300 LAC infection; assay: Invertebrate wax moth infection model; type: in vivo, Galleria mellonella; conditions: 64 mg/kg, 1×10^6 CFU/insect, 30 per group, 5 days
Summary of the method: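 Galleria mellonella larvae (~250 mg; 30 per group) were injected with test compound at 64 mg/kg in phosphate buffer 2 h before infection with S. aureus USA300 at 1×10⁶ CFU/insect. Larvae were kept at room temperature and scored live or dead daily for 5 days. Survival was compared by log-rank test.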

Sequence: RIVQRIKDFL [RI-10]
- inhibitory activity at 32 μM [1]: did not show any inhibitory activity
- DNA retardation in the well (pUC19 plasmid): unable to retard DNA
- protection of the animals from infection-caused death [2]: did not protect the animals
